This note sets out measurements from article PMC8268672 (Bioorganic Chemistry, 2021).

The EC50 is the concentration at which the effect is half-maximal.

Data set [1] concerns Vaccinia virus. The data set is described as follows: microbe, parasite or virus in culture. The note with it: Orthopoxvirus vaccinia, HEL, read-out: Antiviral EC50, Vaccinia virus. Type of data set: cell-based.
Data set [2] has as its system Coxsackie virus B4. In words: CPE reduction assay in Vero cells. Type of data set: cell-based. The note with it: Enterovirus B, read-out: Antiviral EC50, Coxsackie virus B4.
Data set [3] concerns Sindbis virus. In words: CPE reduction assay in Vero cells. Type of data set: cell-based. The note with it: read-out: Antiviral EC50, Sindbis virus.
Data set [4] has as its system Yellow Fever virus. In words: microbe, parasite or virus in culture. Format: cell-based. The note with it: read-out: Antiviral EC50, Yellow Fever virus.
The test system of data set [5] is Para-influenza-3 virus. The data set is described as follows: CPE reduction assay in Vero cells. The note with it: read-out: Antiviral EC50, Para-influenza-3 virus. Format: cell-based, Parainfluenza-3 virus.
In data set [6] the test system is Vero cells.
The subject of data set [7] is Punta Toro virus. The data set is described as follows: CPE reduction assay in Vero cells. Type of data set: cell-based. The note with it: read-out: Antiviral EC50, Punta Toro virus.
The test system of data set [8] is Reovirus-1. In words: CPE reduction assay in Vero cells. Format: cell-based. The note with it: read-out: Antiviral EC50, Reovirus-1.
Data set [9] deals with Adeno virus-2. The data set is described as follows: CPE reduction assay in HEL cells. Format: cell-based. The note with it: read-out: Antiviral EC50, Adeno virus-2.
Data set [10] deals with Madin Darby canine kidney (MDCK) cells. The note with it: dog.
Data set [11] relates to Human Coronavirus (229E). The data set is described as follows: CPE reduction assay in HEL cells. Format: cell-based. The note with it: read-out: Antiviral EC50, Human Coronavirus (229E).
For data set [12], the system named is MT4 cells. The note with it: MT4 cell cultures; colorimetric MTT cell viability assay.
In data set [13] the test system is Aspergillus fumigatus (NCIM 2081). In words: Agar disk diffusion, inhibition zone. Format: cell-based. The note with it: 100 µg/8 mm disc, triplicate, mean ± SD. (Agar diffusion results depend on both activity and mobility in agar.)
Data set [14] has as its system Streptococcus pneumonia (ATCC 49619). In words: Agar disk diffusion, inhibition zone. Type of data set: cell-based. The note with it: 100 µg/8 mm disc, triplicate, mean ± SD.
In data set [15] the test system is Pseudomonas aeruginosa (MCCB 0035). In words: MIC, broth microdilution. The note with it: read-out: Minimum inhibitory concentration (MIC), PA. Type of data set: cell-based. The method, boiled down:
(§1)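 Broth microdilution per CLSI in Mueller-Hinton broth, using two-fold serial dilutions of test compound and reference drugs from 512 to 0.25. Bacterial broth cultures were grown 2-6 h to 0.5 McFarland turbidity, then diluted with sterile solution to the final inoculum. MIC is reported in µg/mL.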

The test system of data set [16] is Staphylococcus aureus (ATCC 29213). The data set is described as follows: MIC, broth microdilution. Type of data set: cell-based. The note with it: ATCC29213, read-out: Minimum inhibitory concentration (MIC), SA. The essentials: (§2)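 Antibacterial MICs by CLSI broth microdilution in Mueller-Hinton broth. Test compounds and standard drugs are serially diluted two-fold from 512 to 0.25. The bacterial broth culture is grown 2-6 h to a 0.5 McFarland turbidity, then adjusted with sterile solution to the final inoculum.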

For data set [17], the system named is Cryptococcus neoformans (ATCC 9011). In words: Agar disk diffusion, inhibition zone. Format: cell-based. The note with it: 100 µg/8 mm disc, triplicate, mean ± SD.
Data set [18] concerns Candida albicans (NCIM 2087). In words: MIC, broth microdilution. The note with it: NCIM2087, read-out: Minimum inhibitory concentration (MIC), CA. Type of data set: cell-based. The essentials: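 CLSI broth microdilution in Sabouraud liquid medium, with test compound two-fold serially diluted from 512 to 0.25. Fungal broth culture grown 24 h at 35 °C to 0.5 McFarland turbidity, then adjusted with sterile solution to a final […] inoculum. MIC expressed in µg/mL.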

Data set [19] concerns Bacillus cereus (NCIM-2458). The data set is described as follows: Agar disk diffusion, inhibition zone. Format: cell-based. The note with it: 100 µg/8 mm disc, triplicate, mean ± SD.
Data set [20] concerns Staphylococcus aureus (ATCC 29213). In words: Agar disk diffusion, inhibition zone. Format: cell-based. The note with it: 100 µg/8 mm disc, triplicate, mean ± SD. The essentials:
(§3)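 Agar disk diffusion on Mueller-Hinton agar plates seeded with a standard bacterial suspension. Test compound stock in DMSO, diluted with distilled water; 8 mm sterile filter-paper discs soaked in the solution. Ampicillin was the reference. Plates incubated at 35 °C for 24 h, in triplicate. Read-out is the average inhibition-zone diameter (mm) around each disc.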

The subject of data set [21] is Lactobacillus casei (NCIM-2651). In words: Agar disk diffusion, inhibition zone. Type of data set: cell-based. The note with it: 100 µg/8 mm disc, triplicate, mean ± SD.
The subject of data set [22] is Escherichia coli (ATCC 8739). In words: MIC, broth microdilution. Format: cell-based. The note with it: ATCC8739, read-out: Minimum inhibitory concentration (MIC), EC. The essentials:
as §1
In general terms: Broth dilution looks for growth in wells or tubes with falling amounts of substance.

Data set [23] relates to Aspergillus fumigatus (NCIM 2081). In words: MIC, broth microdilution. Type of data set: cell-based. The note with it: NCIM2081, read-out: Minimum inhibitory concentration (MIC), AF. The essentials:
(§4)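 Antifungal MICs by CLSI broth microdilution in Sabouraud liquid medium. Test compounds and standard drugs are serially diluted two-fold from 512 to 0.25. The fungal broth culture is grown 24 h at 35 °C to a 0.5 McFarland turbidity, then adjusted with sterile solution to the final inoculum.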

The test system of data set [24] is Candida albicans (NCIM 2087). The data set is described as follows: Agar disk diffusion, inhibition zone. Format: cell-based. The note with it: 100 µg/8 mm disc, triplicate, mean ± SD.
Data set [25] has as its system Aspergillus niger (NCIM 2191). In words: Agar disk diffusion, inhibition zone. Type of data set: cell-based. The note with it: 100 µg/8 mm disc, triplicate, mean ± SD. The essentials: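 For the fungal strain, discs soaked in test compound solution (DMSO stock diluted with distilled water) sat on seeded Mueller-Hinton agar. Clotrimazole was the reference. Incubation ran 48 h at 35 °C, in triplicate. Zone of growth inhibition recorded in mm as the mean diameter around each disc.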

Data set [26] relates to Pseudomonas aeruginosa (MCCB 0035). In words: Agar disk diffusion, inhibition zone. The note with it: 100 µg/8 mm disc, triplicate, mean ± SD. Format: cell-based.
For data set [27], the system named is Salmonella typhimurium (NCIM-2501). In words: Agar disk diffusion, inhibition zone. Format: cell-based. The note with it: 100 µg/8 mm disc, triplicate, mean ± SD.
Data set [28] deals with Escherichia coli (ATCC 8739). In words: Agar disk diffusion, inhibition zone. Format: cell-based. The note with it: 100 µg/8 mm disc, triplicate, mean ± SD. The essentials: as §3
Data set [29] relates to Aspergillus niger (NCIM 2191). In words: MIC, broth microdilution. Type of data set: cell-based. The note with it: NCIM2191, read-out: Minimum inhibitory concentration (MIC), AN. The essentials: as §4
Data set [30] relates to Cryptococcus neoformans (ATCC 9011). The data set is described as follows: MIC, broth microdilution. The note with it: ATCC9011, read-out: Minimum inhibitory concentration (MIC), CN. Format: cell-based. The essentials:
as §4

Data set [31] concerns Klebsiella aerogenes (NCIM-2098). The data set is described as follows: Agar disk diffusion, inhibition zone. Format: cell-based. The note with it: 100 µg/8 mm disc, triplicate, mean ± SD.
Data set [32] has the same test system. The data set is described as follows: MIC, broth microdilution. Format: cell-based. The note with it: NCIM2098, read-out: Minimum inhibitory concentration (MIC), KA. The essentials: as §2
Data set [33] deals with Bacillus cereus (NCIM-2458). In words: MIC, broth microdilution. Type of data set: cell-based. The note with it: NCIM2458, read-out: Minimum inhibitory concentration (MIC), BC. The method, boiled down:
as §1

Where [34] appears, read: Vero cell cultures, microscopically detectable alteration of normal cell morphology.

≈ marks a conversion by molar mass, not a printed value. Read-outs that look alike come from different tables or passages of the source.

Take `Nc1nc2c(ncn2COCCO)c(=O)[nH]1` [Acyclovir, reference compound]: the EC50 in [1] is over 250 µM.

As to `COc1c(C)c2c(c(O)c1C/C=C(\C)CCC(=O)O)C(=O)OC2` [Mycophenolic acid, mycophenolic acid, reference compound], the EC50 in data set [2] is over 100 µM; in data set [3] it was 11.7 µM; in data set [4] (Yellow fever virus, Vero), 0.8 µM; in [5] (Vero), 0.4 µM; in data set [7], 1.4 µM; in [8], 0.4 µM. For the same compound, in data set [6] (setting [34]), the Minimum cytotoxic conc. was over 100 µM.

For the compound “dextran sulfate [DS-10.000, reference compound]”, the 50% effective concentration (EC50) is 0.8 µM in data set [4] and over 100 µM in [5]. Moreover, the Minimum cytotoxic conc. in data set [6] was over 100 µM.

Take `Cc1cn([C@H]2C[C@H](F)[C@@H](CO)O2)c(=O)[nH]c1=O` [Alovudine, reference compound]: in [9], the EC50 turned out to be 1.4 µM.

Turning to `NC(=O)c1ncn([C@@H]2O[C@H](CO)[C@@H](O)[C@H]2O)n1` [Ribavirin, reference compound], the EC50 in data set [2] was over 250 µM; in data set [3], over 250 µM; in data set [4] (Yellow fever virus, Vero), over 250 µM; in [5] (Vero) it was 112 µM; in [11] it was over 250 µM; in [8], over 250 µM. In [10], the “Cytotoxicity, Minimum cytotoxic conc.” value is listed as at least 100 µM. For the same compound, the Minimum cytotoxic conc. in data set [6] (setting [34]) was over 250 µM.

In turn, `Cc1cn([C@H]2C[C@H](N=[N+]=[N-])[C@@H](CO)O2)c(=O)[nH]c1=O` [Azidothymidine, reference compound] displayed a Minimum cytotoxic conc. in [12] of over 2 µM.

With `Nc1ccn([C@H]2CC[C@@H](CO)O2)c(=O)n1` [Zalcitabine, reference compound], the EC50 in data set [9] is 50 µM.

For the compound `CC(N)C12CC3CC(CC(C3)C1)C2` (centres unmarked) [Rimantadine, reference compound], the “Cytotoxicity, Minimum cytotoxic conc.” value in data set [10] was over 200 µM.

Regarding `NC12CC3CC(CC(C3)C1)C2` [Amantadine, reference compound], the “Cytotoxicity, Minimum cytotoxic conc.” value in data set [10] is over 100 µM.

In data set [12], `O=c1[nH]cnc2c1ncn2[C@H]1CC[C@@H](CO)O1` [Didanosine, reference compound] displayed a Minimum cytotoxic conc. of over 50 µM.

`Nc1ccn([C@@H]2CS[C@H](CO)O2)c(=O)n1` [Lamivudine, reference compound] returned a Minimum cytotoxic conc. in data set [12] of over 20 µM.

For `Nc1nc(O)c2ncn(COC(CO)CO)c2n1` [Ganciclovir, reference compound], the EC50 in [1] was over 100 µM.

For `CC(=O)N[C@H]1[C@H]([C@H](O)[C@H](O)CO)OC(C(=O)O)=C[C@@H]1N=C(N)N` [Zanamivir, reference compound], in data set [10], the “Cytotoxicity, Minimum cytotoxic conc.” value is over 100 µM.

In the case of `Cc1ccc(S(=O)(=O)N2C(=O)CSC2c2ccccc2C)cc1` (centres unmarked) [5r, 2-(2-Methylphenyl)-3-[(4-methylphenyl)sulfonyl]-1,3-thiazolidin-4-one], in [13], the “Diameter of growth inhibition zone, AF” value turned out to be 9.6 ± 0.9 mm. For the same compound, in [14], the “Diameter of growth inhibition zone, SP” value was 08 ± 0.8 mm. The MIC in [15] amounted to 64 µg/mL (≈ 184 µM); in data set [16] it was 64 µg/mL (≈ 184 µM); in data set [18], 64 µg/mL (≈ 184 µM); in data set [22] it was 64 µg/mL (≈ 184 µM); in data set [23] it was 128 µg/mL (≈ 368 µM); in data set [29], 64 µg/mL (≈ 184 µM). The MIC in data set [30], in [32] and in data set [33] was 128 µg/mL (≈ 368 µM) in each case. The “Diameter of growth inhibition zone, CN” value in [17] came to 11 ± 0.7 mm. Besides, the “Diameter of growth inhibition zone, BC” value in [19] was found to be 08 ± 0.4 mm. For the same compound, the “Diameter of growth inhibition zone, SA” value in [20] amounted to 14 ± 1.1 mm. Moreover, the “Diameter of growth inhibition zone, LC” value in data set [21] came to 10 ± 0.7 mm. For the same compound, the “Diameter of growth inhibition zone, CA” value in data set [24] worked out at 10 ± 0.6 mm. In addition, the “Diameter of growth inhibition zone, AN” value in data set [25] is on record as 9.8 ± 0.9 mm. In data set [26], the “Diameter of growth inhibition zone, PA” value turned out to be 16 ± 1.9 mm. For the same compound, in data set [27], the “Diameter of growth inhibition zone, ST” value is listed as 08 ± 0.6 mm. Moreover, in data set [28], the “Diameter of growth inhibition zone, EC” value was 15 ± 0.69 mm. Further, the “Diameter of growth inhibition zone, KA” value in data set [31] is reported as 08 ± 0.3 mm.

For `Cc1ccnc2c1NC(=O)c1cccnc1N2C1CC1` [Nevirapine, reference compound], the Minimum cytotoxic conc. in data set [12] is over 4 µM.
